# Compounds with a hit are over-represented: about 2.6% of the library has one in this group of screens.
# dFosB act: enhances mouse delta FosB homodimer DNA binding. purified delta FosB, TAMRA-CDK5 oligo fluorescence polarization; percent of positive-control signal above neutral wells. hit rate 0.99% among 340,000. activation, % at 25 µM;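 active = mean activation above about 17%, with every replicate also reaching it, limit read from the data, passing the limit was not always enough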
# Xi reactivation: X-chromosome reactivation activator | AID 743238 | hit rate 0.055% among 360,000 | XiGFP mouse fibroblasts, % GFP-positive cells imaging, 3 d; cells co-treated with 5-aza-dC sensitizer; scaled so ellipticine positive control = 100% | activation, % at 7.58 µM;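 active = mean normalized replicate activation at least 10% and every replicate at or above 10%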;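 also: 0% = median of on-plate neutral control wells and 100% = ellipticine 6 µM median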
#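 Schedule: 3 d treatment, 15 min room-temperature fixation; system: 68-5-11 XiGFP fibroblast line; buffer or medium: DMEM plus 5-aza-dC sensitizer; control set: ellipticine 6 µM positive control; compound: one concentration, pinned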
# SR-BI HDL uptake: mouse SR-BI HDL lipid transfer inhibition | inhibition, % at 12.5 µM | hit rate 0.96% among 320,000 | ldlA[mSR-BI] CHO cells, DiI-HDL uptake fluorescence, 3 h;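 active = mean replicate inhibition of at least 70% and a set share of replicates each scoring 70 or more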;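 also: 0% = median of neutral control wells and 100% = median of positive control wells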
# Target sequence (Q61009 whole entry, looked up): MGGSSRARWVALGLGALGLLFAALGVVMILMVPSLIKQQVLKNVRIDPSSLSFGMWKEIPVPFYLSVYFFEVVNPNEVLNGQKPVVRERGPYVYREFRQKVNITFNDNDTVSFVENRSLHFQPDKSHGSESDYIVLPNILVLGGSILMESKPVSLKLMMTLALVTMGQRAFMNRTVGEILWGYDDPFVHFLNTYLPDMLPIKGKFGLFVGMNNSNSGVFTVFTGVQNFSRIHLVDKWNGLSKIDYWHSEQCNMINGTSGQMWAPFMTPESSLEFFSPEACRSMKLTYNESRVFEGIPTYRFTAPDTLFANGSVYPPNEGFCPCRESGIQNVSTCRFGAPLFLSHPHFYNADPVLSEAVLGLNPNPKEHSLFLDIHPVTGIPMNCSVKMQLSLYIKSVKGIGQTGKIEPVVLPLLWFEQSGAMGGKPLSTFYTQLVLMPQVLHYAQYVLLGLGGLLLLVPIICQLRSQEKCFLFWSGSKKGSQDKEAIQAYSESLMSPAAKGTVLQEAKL
# rRNA inh HTS: selective bacterial rRNA inhibition in E. coli. E. coli WT GFP vs humanized-ribosome RFP mutants, fluorescence, 24 h; active compounds read low; DMSO median 0, no signal -100. GFP signal change (wild-type ribosome), % (no concentration beside the values). hit rate 1.6% among 350,000. AID 720706;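 active = significant combined selectivity score with lowered wild-type GFP, culture density cut under 30%, mutant RFP and density less affected; inactive = any of these conditions unmet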
# PvdQ acylase: P. aeruginosa PvdQ acylase inhibition; purified PvdQ acylase, fluorescence plate reader; inhibition, % at 10 µM; hit rate 0.063% among 340,000; AID 488965; in the data active = inhibition above about 30%, passing the limit was not always enough;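 also: 0% = vehicle neutral wells and 100% = reference inhibitor wells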
# SR-BI DiI-HDL act: activators of SR-BI mediated HDL lipid uptake | CHO ldlA[mSR-BI] cells, DiI-HDL uptake fluorescence, 3 h; 100 = double the neutral-control signal | activation, % at 12.5 µM | hit rate 0.096% among 320,000;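 active = mean replicate activation of at least 60% and every replicate at or above 60%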;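 also: 0% = median plate neutral-control signal and 100% = twice that signal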
#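 Test system: SR-BI-overexpressing, LDLR-lacking CHO cells. Measured by: DiI fluorescence, bottom read. Medium: Ham's F12 with 0.5% BSA, HEPES 25 mM, pH 7.4. Timing: 3 h uptake period with compound, 37 °C.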
# The depositor's hits bear a star; / = no result shown.
SMILES,dFosB act,Xi reactivation,SR-BI HDL uptake,rRNA inh HTS,PvdQ acylase,SR-BI DiI-HDL act
CC(=O)O[C@H]1CC[C@@]2(C)C(=CC(=O)C3C2CC[C@@]2(C)C3C[C@H](OC(C)=O)[C@@H]2OC(C)=O)C1 (some centres not stated),2.9,0.1,-65.7,4.6,-10.2,65.7*
CN1CCN(c2ccc(C(N)=O)cc2[N+](=O)[O-])CC1,-3.7,0.0,-25.5,/,2.7,25.5
Cc1cc(N(CCCl)CCCl)ccc1C=Cc1ccncn1,-7.7,0.0,76.2*,10.1,-8.0,-76.2
Nc1c2c(nc3sc4c(c13)CCCCC4)CCCC2,-5.9,0.2,-19.3,-23.4*,-10.8,19.3
CCc1ccc(OCCCN=C(C)c2c(O)n(C)c(=O)n(C)c2=O)cc1,-5.6,/,27.6,/,0.3,-27.6
CS(=O)(=O)N1C[C@@H]2N[C@H](C1)C2c1ccc(Br)cc1 (some centres not stated),/,0.3,/,0.1,/,/
CCCCCCn1c(O)c(C=NC2CCN(Cc3ccccc3)CC2)c(=O)[nH]c1=O,0.6,/,-13.6,/,-8.7,13.6
O=[N+]([O-])c1ccc(N2CCOCC2)c2c1no[n+]2[O-],/,1.9,/,-24.0*,/,/
CCC1(OC(=O)c2ccccc2)CC(C)N(C)CC1C (configuration not stated),-2.8,0.0,0.4,27.5,7.5,-0.4
O=C(Nc1nccs1)c1c(O)c2c(n(Cc3ccco3)c1=O)CCCC2,0.4,0.0,-18.5,/,-19.6,18.5
COc1cc(C(=O)NN=Cc2ccc(N(CCCl)CCCl)cc2)cc(OC)c1OC,-9.8,0.6,75.8*,6.0,-11.5,-75.8
Cc1cccc(C2=NCC(=O)N(CC(=O)NCc3ccco3)c3sc4c(c32)CCCC4)c1,-5.6,/,77.3*,/,-9.4,-77.3
O=C(CF)NC(NC(=S)Nc1cccc([N+](=O)[O-])c1)C(Cl)(Cl)Cl (configuration not stated),-9.8,0.0,32.8,2.8,0.3,-32.8
COc1cc(O)c2c(c1)/C=C/C[C@H](O)[C@H](O)C(=O)CCC[C@H](C)OC2=O,/,0.0,/,-25.0*,/,/
O=[N+]([O-])c1ccc(N2CC2)c([N+](=O)[O-])c1,-1.2,0.3,-9.3,-15.8*,-3.7,9.3
Oc1ccc2c3c1OC1c4oc5ccccc5c4C[C@@]4(O)[C@@H](C2)N(CC2CC2)CC[C@]314 (some centres not stated),-11.5,/,7.2,-20.2*,2.3,-7.2
CCOC(=O)c1c(C)n(C(C)C)c2ccc(OC)cc12,-8.5,0.0,/,-28.5*,-4.4,/
CCC(=O)N1N=C(c2c(O)n(CCc3ccccc3)c(=O)[nH]c2=O)CC1c1ccc(OC)c(OC)c1 (configuration not stated),/,-0.1,/,-28.5*,/,/
COc1cc2c(c(OC)c1OC)-c1ccc(O)cc1[C@@H](NC(C)=O)CC2,1.5,1.1,-2.9,11.4,6.1,2.9
CN(C)CCN=Cc1c(O)n(Cc2ccc3c(c2)OCO3)c(=S)[nH]c1=O,-5.1,0.0,-5.4,0.4,10.3,5.4
O=c1[nH]c(O)c(N=Nc2ccc3c(c2)OCCO3)c(=O)[nH]1,-0.9,0.0,5.9,25.7,1.3,-5.9
C[n+]1c(-c2ccccc2)c2cc(N)ccc2c2ccc(N)cc21,-221.3,18.8*,4.8,/,16.7,-4.8
CCc1ccc(/C=C(/C#N)C(N)=S)cc1,2.2,0.2,9.0,/,-15.4,-9.0
COCCOC(=O)C1=C(C)OC(N)=C(C(=O)OC)C12C(=O)Nc1ccccc12 (configuration not stated),-7.4,/,-23.4,/,-5.9,23.4
CNS(=O)(=O)c1ccc(N=Cc2c(O)n(-c3ccccc3)c(=O)[nH]c2=O)cc1,-7.8,0.1,-10.3,19.6,4.9,10.3
SMILES,dFosB act,Xi reactivation,SR-BI HDL uptake,rRNA inh HTS,PvdQ acylase,SR-BI DiI-HDL act
CCN(CC)C(=O)c1ccc(NC(=O)c2ccc(-c3nn(C)c(=O)c4ccccc34)cc2)cc1,-16.1,0.0,81.3*,11.2,-16.5,-81.3
CCN(CC)P(=O)(NC(=O)C(Cl)(Cl)Cl)N(CC)CC.[Cl-].[Cl-].[Cl-].[Nd+3],40.9*,0.1,-29.4,7.1,-13.5,29.4
CC(C)(C)C(=O)O[C@H]1CC[C@@]2(C)C(=CC(=O)C3C2CC[C@]2(C)C(=O)CCC32)C1 (some centres not stated),4.5,0.1,15.3,8.9,-9.9,-15.3
O=c1[nH]c(=S)n(Cc2ccc(F)cc2)c(O)c1C=NCc1ccc2c(c1)OCO2,40.4*,0.1,-5.2,19.5,-11.0,5.2
CCn1c(O)c(/C=N/NC(=O)c2ccccc2)c(=O)n(CC)c1=S,/,0.0,/,-1.1,/,/
COc1ccc(NC(=S)NC(NC(=O)CF)C(Cl)(Cl)Cl)cc1[N+](=O)[O-] (configuration not stated),-9.2,0.3,30.0,-21.8*,0.0,-30.0
CC(=O)NC(Cc1ccc(N(CCCl)CCCl)cc1)C(=O)O (configuration not stated),2.4,/,-13.7,13.6,-1.1,13.7
COP(=O)(C#Cc1ccccc1)C(O)c1ccc(Br)cc1 (configuration not stated),-1.7,0.1,-18.6,-30.3*,-1.5,18.6
Nc1ccc2ccc3cccc[n+]3c2c1,32.1*,0.0,-19.5,106.0,-7.8,19.5
Oc1ccc2c3c1OC1c4[nH]c5ccccc5c4C[C@@]4(O)C(C2)N(CC2CC2)CC[C@]314 (some centres not stated),-3.4,/,-7.6,8.2,-11.6,7.6
COc1ccccc1CNCCc1cccc(Cl)c1,/,0.3,/,-13.0,/,/
Cc1cc2c(C(C)C)c(O)c(O)c(C=O)c2c(O)c1-c1c(C)cc2c(C(C)C)c(O)c(O)c(C=O)c2c1O,/,0.0,/,-7.7*,/,/
NC(Cc1ccc(O)cc1)C(=O)NN=Cc1ccc(N(CCCl)CCCl)cc1 (configuration not stated),31.9*,0.0,25.1,6.3,-4.7,-25.1
Cc1c(C)c2ccc(OCC(=O)N3CCC(C(=O)O)(c4ccccc4)CC3)c(C)c2oc1=O,1.7,/,-22.8,-20.3,-4.9,22.8
O=C(COc1ccccc1Cl)N1CCCC(N2CCN(c3ccc(F)cc3)CC2)C1 (configuration not stated),-9.9,0.2,68.4,-37.7,-10.9,-68.4
N[C@@H](Cc1ccc(N(CCCl)CCCl)cc1)C(=O)O,-8.2,-0.1,13.9,5.3,-1.1,-13.9
O=[N+]([O-])c1ccc(N2CCOCC2)c2cccnc12,-2.5,0.4,-2.2,0.5,5.2,2.2
CC[N+](C)(CC)CCCCOc1ccc2c(c1)C(=O)c1cc(OCCCC[N+](C)(CC)CC)ccc1-2,49.4*,-0.1,4.2,-52.6*,-6.0,-4.2
